Results published in ChEMBL document CHEMBL2176919, “Design, synthesis, and biological evaluation of 17-cyclopropylmethyl-3,14β-dihydroxy-4,5α-epoxy-6β-[(4'-pyridyl)carboxamido]morphinan derivatives as peripheral selective μ opioid receptor Agents” (J Med Chem, 2012).
Active and inactive are the calls of the source.

Tests used:
Mu-type opioid receptor [1] = biological target: T1, Mu-type opioid receptor (Homo sapiens, UniProt P35372); assay: Agonist activity at mu opioid receptor expressed in CHO cells assessed as stimulation of [35S]-GTP-gammaS binding relative to DAMGO; format: cell-based
[2] = Selectivity ratio of Ki for kappa opioid receptor to Ki for mu opioid receptor
[3] = Selectivity ratio of Ki for delta opioid receptor to Ki for mu opioid receptor
[4] = biological target: T2, Kappa-type opioid receptor (Homo sapiens, UniProt P41145); assay: Displacement of [3H]DPN from kappa opioid receptor expressed in CHO cells after 1 hr; format: cell-based
[5] = biological target: T3, Delta-type opioid receptor (Homo sapiens, UniProt P41143); assay: Displacement of [3H]NTI from delta opioid receptor expressed in CHO cells after 1 hr; format: cell-based
Mu-type opioid receptor [6] = biological target: T1, Mu-type opioid receptor; assay: Displacement of [3H]Naloxone from mu opioid receptor expressed in CHO cells after 1 hr; format: cell-based
Mu-type opioid receptor [7] = biological target: T1, Mu-type opioid receptor; assay: Agonist activity at mu opioid receptor expressed in CHO cells assessed as stimulation of [35S]-GTP-gammaS binding; format: cell-based
Outline: (§1)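 GTP[γS] functional assay in membranes of CHO cells expressing the cloned opioid receptor. Membrane protein 10 μg incubated at 30 °C with varying drug concentrations and 0.1 nM 35S-GTP[γS]: μ with 10 μM GDP for 2 h; κ and δ with 20 μM GDP for 1.5 h. Nonspecific binding defined with 10 μM unlabeled GTP[γS].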

Mu-type opioid receptor [8] = biological target: T1, Mu-type opioid receptor; details: CHO; 100 nM
Caco-2 = assay: Apparent permeability of the compound across human Caco2 cells; format: ADME, cell-based
Outline: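 Caco-2 cells (passages 45–47) grown 22 days on 0.4 μm Transwell filters seeded at 80 000 cells/cm2, in DMEM with 10% FBS, antibiotics and nonessential amino acids. Drug in HEPES-buffered (10 mM) HBSS was added apically or basolaterally, and the receiver side was sampled up to 2 h. Samples were quantified by HPLC-UV. Papp = J/(A·Ci).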

Mus musculus [9] = assay: Inhibition of morphine-induced decrease in gastrointestinal motility in sc dosed Swiss-Webster mouse; format: functional
Outline: (§2)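 GI transit assay in male Swiss-Webster mice, groups of four or six. Compound or saline was given sc at time zero, then morphine (2 or 10 mg/kg) sc 5 min later. A charcoal meal was gavaged 20 min after morphine. Mice were killed 30 min after the meal, and charcoal distance was expressed as a percentage of small-intestine length from pylorus to cecum. Significance was tested by one-way ANOVA with Dunnett's test.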

Mus musculus [10] = assay: Effect on gastrointestinal motility in Swiss-Webster mouse at 10 mg/kg, sc; format: functional, organism-based; design: dose 10 mg/kg
Mus musculus [11] = assay: Inhibition of morphine-induced decrease in gastrointestinal motility in Swiss-Webster mouse at 10 mg/kg, sc; format: functional, organism-based; design: dose 10 mg/kg; outline: as §2
Mus musculus [12] = assay: Toxicity in morphine-pelleted Swiss-Webster mouse assessed as diarrhea up to 10 mg/kg, sc; format: organism-based; design: dose 10 mg/kg, route subcutaneous; details: in vivo
Mus musculus [13] = assay: Inhibition of morphine-induced decrease in gastrointestinal motility in sc dosed morphine-pelleted Swiss-Webster mouse; format: functional
Mus musculus [14] = assay: Inhibition of morphine-induced antinociceptive activity in Swiss-Webster mouse assessed as thermal-stimulus induced tail flick latency at 10 mg/kg; format: functional, organism-based; design: dose 10 mg/kg
Mus musculus [15] = assay: Antinociceptive activity in Swiss-Webster mouse assessed as thermal-stimulus induced tail flick latency at 10 mg/kg relative to morphine; format: functional
Outline: (§3)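 Warm-water tail flick test in male Swiss-Webster mice (25–30 g) with a 56 ± 0.1 °C bath. Only mice with a 2–4 s baseline latency were used, and a 10 s cutoff was applied. Latency was read after drug treatment. %MPE = [(test − control latency)/(10 − control latency)] × 100, computed per mouse with at least six mice per drug.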

[16] = biological target: T3, Delta-type opioid receptor; assay: Agonist activity at delta opioid receptor expressed in CHO cells assessed as stimulation of [35S]-GTP-gammaS binding relative to SNC80; format: functional, cell-based
[17] = biological target: T3, Delta-type opioid receptor; assay: Agonist activity at delta opioid receptor expressed in CHO cells assessed as stimulation of [35S]-GTP-gammaS binding; format: functional, cell-based; outline: as §1
[18] = biological target: T2, Kappa-type opioid receptor; assay: Agonist activity at kappa opioid receptor expressed in CHO cells assessed as stimulation of [35S]-GTP-gammaS binding relative to U50,488H; format: functional, cell-based
[19] = biological target: T2, Kappa-type opioid receptor; assay: Agonist activity at kappa opioid receptor expressed in CHO cells assessed as stimulation of [35S]-GTP-gammaS binding; format: functional, cell-based; outline: as §1
Mus musculus [20] = assay: Inhibition of morphine-induced decrease in gastrointestinal motility in morphine-pelleted Swiss-Webster mouse at 0.3 to 10 mg/kg, sc; format: functional, organism-based
Mus musculus [21] = assay: Inhibition of morphine-induced antinociceptive activity in Swiss-Webster mouse assessed as thermal-stimulus induced tail flick latency up to 30 mg/kg; format: functional, organism-based; design: dose 30 mg/kg
Mus musculus [22] = assay: Antinociceptive activity in Swiss-Webster mouse assessed as thermal-stimulus induced tail flick latency at 3 mg/kg relative to morphine; format: functional; outline: as §3
Mus musculus [23] = assay: Antinociceptive activity in Swiss-Webster mouse assessed as thermal-stimulus induced tail flick latency at 10 mg/kg; format: functional
Outline: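 Male Swiss-Webster mice, 25–30 g, allowed 18 h to recover from transport. Warm-water tail flick, bath at 56 ± 0.1 °C; only mice with 2–4 s baseline latency used. Latency retested after drug at the appropriate time, 10 s cutoff. Expressed as %MPE = [(test − control latency)/(10 − control latency)] × 100, calculated per mouse, at least six mice per drug.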

T2 sequence (P41145 whole entry): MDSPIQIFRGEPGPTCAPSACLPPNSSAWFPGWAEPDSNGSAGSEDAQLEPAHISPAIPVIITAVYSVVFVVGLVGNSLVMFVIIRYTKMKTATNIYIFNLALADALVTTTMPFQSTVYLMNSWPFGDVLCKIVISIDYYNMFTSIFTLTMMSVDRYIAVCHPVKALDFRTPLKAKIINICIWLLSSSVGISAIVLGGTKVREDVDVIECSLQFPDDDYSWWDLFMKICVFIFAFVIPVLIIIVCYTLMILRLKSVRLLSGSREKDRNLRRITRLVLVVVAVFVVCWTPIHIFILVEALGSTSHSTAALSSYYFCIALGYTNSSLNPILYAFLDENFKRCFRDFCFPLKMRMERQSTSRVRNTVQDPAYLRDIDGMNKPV
T1 sequence (P35372 whole entry): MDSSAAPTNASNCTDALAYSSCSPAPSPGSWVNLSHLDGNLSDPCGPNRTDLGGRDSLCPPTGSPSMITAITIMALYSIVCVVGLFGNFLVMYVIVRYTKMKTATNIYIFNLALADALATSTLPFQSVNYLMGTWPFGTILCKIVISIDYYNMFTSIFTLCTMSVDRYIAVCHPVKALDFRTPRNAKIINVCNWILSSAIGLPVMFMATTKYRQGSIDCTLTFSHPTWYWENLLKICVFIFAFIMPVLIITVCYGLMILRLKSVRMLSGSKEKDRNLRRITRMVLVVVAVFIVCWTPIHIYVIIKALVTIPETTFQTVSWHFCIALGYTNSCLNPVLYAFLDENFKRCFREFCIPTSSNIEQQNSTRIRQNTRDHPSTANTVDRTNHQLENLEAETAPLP
T3 sequence (P41143 whole entry): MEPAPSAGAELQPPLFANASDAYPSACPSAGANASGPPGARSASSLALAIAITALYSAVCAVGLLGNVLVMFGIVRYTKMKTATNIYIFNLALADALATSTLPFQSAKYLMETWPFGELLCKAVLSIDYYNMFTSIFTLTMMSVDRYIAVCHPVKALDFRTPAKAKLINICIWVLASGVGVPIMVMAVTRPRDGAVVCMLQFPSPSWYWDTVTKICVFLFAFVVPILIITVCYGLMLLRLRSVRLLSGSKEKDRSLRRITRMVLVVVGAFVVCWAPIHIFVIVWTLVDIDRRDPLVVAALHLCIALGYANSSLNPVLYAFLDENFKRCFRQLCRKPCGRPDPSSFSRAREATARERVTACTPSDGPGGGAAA

## O=C(N[C@@H]1CC[C@@]2(O)[C@H]3Cc4ccc(O)c5c4[C@@]2(CCN3CC2CC2)[C@H]1O5)c1ccncc1Cl
Mu-type opioid receptor [1]
  Emax: 24.9%
[2]
  Ratio Ki: 30
[3]
  Ratio Ki: 746

## COc1cnccc1C(=O)N[C@@H]1CC[C@@]2(O)[C@H]3Cc4ccc(O)c5c4[C@@]2(CCN3CC2CC2)[C@H]1O5
[4]
  Ki: 4.28 nM
[2]
  Ratio Ki: 10
[3]
  Ratio Ki: 242
[5]
  Ki: 104 nM
Mu-type opioid receptor [6]
  Ki: 0.43 nM

## COc1cc(C(=O)N[C@@H]2CC[C@@]3(O)[C@H]4Cc5ccc(O)c6c5[C@@]3(CCN4CC3CC3)[C@H]2O6)ccn1
[4]
  Ki: 0.46 nM
Mu-type opioid receptor [1]
  Emax: 25.3%
Mu-type opioid receptor [7]
  EC50: 7.89 nM
[2]
  Ratio Ki: 0.8
[3]
  Ratio Ki: 267
[5]
  Ki: 160 nM
Mu-type opioid receptor [6]
  Ki: 0.6 nM

## O=C(N[C@@H]1CC[C@@]2(O)[C@H]3Cc4ccc(O)c5c4[C@@]2(CCN3CC2CC2)[C@H]1O5)c1ccncc1Br
Mu-type opioid receptor [1]
  Emax: 23.2%
[2]
  Ratio Ki: 6
[3]
  Ratio Ki: 285

## O=C(N[C@@H]1CC[C@@]2(O)[C@H]3Cc4ccc(O)c5c4[C@@]2(CCN3CC2CC2)[C@H]1O5)c1ccnnc1
[4]
  Ki: 1.57 nM
Mu-type opioid receptor [1]
  Emax: 27.6%
Mu-type opioid receptor [7]
  EC50: 28.3 nM
[2]
  Ratio Ki: 0.7
[3]
  Ratio Ki: 203
[5]
  Ki: 420 nM
Mu-type opioid receptor [6]
  Ki: 2.07 nM

## C[C@@H](O)[C@H](NC(=O)[C@H]1NC(=O)[C@H]([C@@H](C)O)NC(=O)[C@H](CCCNC(=N)N)NC(=O)[C@@H](Cc2c[nH]c3ccccc23)NC(=O)[C@H](Cc2ccc(O)cc2)NC(=O)[C@@H](NC(=O)[C@H](N)Cc2ccccc2)CSSC1(C)C)C(N)=O
Mu-type opioid receptor [8]
  Emax: 1.99%

## C[N@+]1(CC2CC2)CC[C@]23c4c5ccc(O)c4O[C@H]2C(=O)CC[C@@]3(O)[C@H]1C5
[2]
  Ratio Ki: 10
[3]
  Ratio Ki: 24

## O=C(CCc1ccncc1)N[C@@H]1CC[C@@]2(O)[C@H]3Cc4ccc(O)c5c4[C@@]2(CCN3CC2CC2)[C@H]1O5
Mu-type opioid receptor [1]
  Emax: 22.6%
[2]
  Ratio Ki: 2.9
[3]
  Ratio Ki: 516

## Cc1cnccc1C(=O)N[C@@H]1CC[C@@]2(O)[C@H]3Cc4ccc(O)c5c4[C@@]2(CCN3CC2CC2)[C@H]1O5
Caco-2
  Papp: permeable
Mus musculus [9]
  ED50: 7.85 mg/kg
Mus musculus [10]
  Activity: Active
Mus musculus [11]
  inhibition: Active
Mus musculus [12]
  Activity: Non-toxic
Mus musculus [13]
  ED50: 0.03 mg/kg
  inhibition: Dose-dependent effect
Mus musculus [14]
  inhibition: inactive
Mus musculus [15]
  MPE: 4.4%
[16]
  Emax: 90.2%
[17]
  EC50: 38.6 nM
[18]
  Emax: 31.4%
[19]
  EC50: 26.4 nM
Mu-type opioid receptor [1]
  Emax: 30.6%
[2]
  Ratio Ki: 166
[3]
  Ratio Ki: 470

## O=C(CNC(=O)c1ccncc1)N[C@@H]1CC[C@@]2(O)[C@H]3Cc4ccc(O)c5c4[C@@]2(CCN3CC2CC2)[C@H]1O5
Caco-2
  Papp: permeable
Mus musculus [10]
  Activity: Active
Mus musculus [11]
  inhibition: inactive
Mus musculus [12]
  Activity: Non-toxic
Mus musculus [20]
  inhibition: Active
Mus musculus [13]
  ED50: 0.08 mg/kg
Mus musculus [21]
  inhibition: inactive
Mus musculus [22]
  MPE: 11.2%
[16]
  Emax: 84.3%
[17]
  EC50: 19 nM
[18]
  Emax: 23.5%
[19]
  EC50: 25 nM
Mu-type opioid receptor [1]
  Emax: 22.6%

## N#Cc1cc(C(=O)N[C@@H]2CC[C@@]3(O)[C@H]4Cc5ccc(O)c6c5[C@@]3(CCN4CC3CC3)[C@H]2O6)ccn1
[4]
  Ki: 0.13 nM
Mu-type opioid receptor [1]
  Emax: 43.1%
Mu-type opioid receptor [7]
  EC50: 10 nM
[2]
  Ratio Ki: 0.1
[3]
  Ratio Ki: 60
[5]
  Ki: 75.3 nM
Mu-type opioid receptor [6]
  Ki: 1.25 nM

## CN1CC[C@]23c4c5ccc(O)c4O[C@H]2[C@@H](O)C=C[C@H]3[C@H]1C5 [MORPHINE]
Mus musculus [23]
  MPE: 100%

## O=C(Cc1ccncc1)N[C@@H]1CC[C@@]2(O)[C@H]3Cc4ccc(O)c5c4[C@@]2(CCN3CC2CC2)[C@H]1O5
Mu-type opioid receptor [1]
  Emax: 32.8%
[2]
  Ratio Ki: 10.6
[3]
  Ratio Ki: 1020

## CN1CCC(C(=O)N[C@@H]2CC[C@@]3(O)[C@H]4Cc5ccc(O)c6c5[C@@]3(CCN4CC3CC3)[C@H]2O6)CC1
Mu-type opioid receptor [1]
  Emax: 37.2%
[2]
  Ratio Ki: 7.5
[3]
  Ratio Ki: 2970

## Cc1cc(C(=O)N[C@@H]2CC[C@@]3(O)[C@H]4Cc5ccc(O)c6c5[C@@]3(CCN4CC3CC3)[C@H]2O6)ccn1
Mu-type opioid receptor [1]
  Emax: 43.3%
[2]
  Ratio Ki: 1.5
[3]
  Ratio Ki: 232

## O=C(N[C@@H]1CC[C@@]2(O)[C@H]3Cc4ccc(O)c5c4[C@@]2(CCN3CC2CC2)[C@H]1O5)c1ccnc(Cl)c1
Mu-type opioid receptor [1]
  Emax: 58.2%
[2]
  Ratio Ki: 1.5
[3]
  Ratio Ki: 6110

## O=C(N[C@@H]1CC[C@@]2(O)[C@H]3Cc4ccc(O)c5c4[C@@]2(CCN3CC2CC2)[C@H]1O5)c1ccncc1
[18]
  Emax: 45.5%
[19]
  EC50: 28.8 nM

## O=C(N[C@@H]1CC[C@@]2(O)[C@H]3Cc4ccc(O)c5c4[C@@]2(CCN3CC2CC2)[C@H]1O5)c1ccnc(Br)c1
Mu-type opioid receptor [1]
  Emax: 50.8%
[2]
  Ratio Ki: 0.3
[3]
  Ratio Ki: 276
